Rows were chosen to be rich in hits. Some 2.9% of all compounds tested hit in one or more screens of this group.
NALP1 inh – NALP1 inflammasome inhibitors in reconstituted yeast, colorimetric, S. cerevisiae, triplicate retest. AID 2071, 2009. S. cerevisiae NALP1/ASC/caspase-1 growth, X-gal OD620, 72 h. inhibition, % at 10 µM. 280,000 tested, 0.61% active; in the data active = inhibition mostly above about 24%, no sharp cut-off; inactive = mostly below about 32%
IMP-1 inh – IMP-1 metallo-beta-lactamase inhibitors, primary screen, biochemical, epi-absorbance readout, Pseudomonas aeruginosa enzyme | metallo-beta-lactamase IMP-1 (Pseudomonas aeruginosa) | purified IMP-1, nitrocefin hydrolysis, epi-absorbance fluorescence | inhibition, % at 5.6 µM | 290,000 tested, 0.45% active | AID 1556, 2009;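 active = inhibition above the mean plus 3 SD of all compounds in the same screening run, cut at about 4.5% in these data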;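 also: 0% = IMP-1 with DMSO and 100% = DMSO wells lacking enzyme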
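assay system = purified recombinant IMP-1 metallo-beta-lactamase enzyme | schedule = 15 min preincubation plus 25 min reaction at 25 °C | signal = Epi-absorbance fluorescence, 480 nm excitation, 530 nm emission | read-out basis = percent inhibition from optical density relative to buffer-blank wells | controls = IMP-1 with DMSO as 0%, enzyme-free DMSO as 100%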
SUMO HTRF inh – inhibitors of in vitro SUMOylation cascade, primary screen, biochemical, HTRF, uHTS | SUMO-conjugating enzyme UBC9 (Homo sapiens), P63279 | HTRF SUMOylation assay, SAE1/SAE2 + UBC9 | inhibition, % at 35 µM | 290,000 tested, 0.36% active; in the data active = inhibition above about 50%, passing the limit was not always enough
Target sequence (P63279 whole entry, looked up): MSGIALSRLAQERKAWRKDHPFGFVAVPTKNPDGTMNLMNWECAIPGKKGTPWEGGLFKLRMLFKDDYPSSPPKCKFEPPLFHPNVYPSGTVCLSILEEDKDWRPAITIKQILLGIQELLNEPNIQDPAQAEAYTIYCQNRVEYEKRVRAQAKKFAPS
VIM-2 inh – VIM-2 metallo-beta-lactamase inhibitors, primary screen, biochemical, epi-absorbance readout, Pseudomonas aeruginosa enzyme | purified VIM-2, nitrocefin hydrolysis, epi-absorbance fluorescence | inhibition, % at 5.6 µM | AID 1527, 2009 | 290,000 tested, 0.89% active;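 active = inhibition above the mean of all tested compounds plus 3 SD, cutoff set per screening run, cut at about 7.5% in these data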;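 also: red hydrolysis product quenches plate fluorescence so inhibitors raise well fluorescence; 0% = enzyme with DMSO and 100% = DMSO without enzyme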
Mot1-301 SUMO – yeast Mot1-301 growth rescue at high temperature, primary screen, SUMOylation pathway inhibitor project, S. cerevisiae, ATP luminescence, 38.5C; S. cerevisiae Mot1-301 growth rescue; percent above DMSO median, 100 means doubled; growth rescue, % at 18.8 µM; 320,000 tested, 1% active; AID 2716, 2010;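 active = every valid replicate shows activation above 250% relative to neutral control wells; inactive = the rest, any valid replicate at or below 250%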;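 also: OY570 slx delta 5 strain wells were the positive control but not used for scaling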
FID counter – compounds displacing fluorescent DNA intercalator, primary screen, artefact control for HCV NS3 helicase inhibitor project, biochemical, FID fluorescence; DNA fluorescent intercalator displacement; inhibition, % at 7.9 µM; 290,000 tested, 0.17% active; in the data active = inhibition above about 37%;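 also: 0% = vehicle and 100% = reference compound; higher means more ethidium bromide displaced from hairpin DNA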
Mot1 SUMO dose – growth restoration of Mot1-301 yeast on galactose, dose response, SUMO pathway inhibitor project, whole organism, S. cerevisiae, ATP luminescence, cherry-picked samples. shares compounds with Mot1-301 SUMO. S. cerevisiae Mot1-301 galactose growth, 24 h; -100 = growth of slx-deleted rescue strain. growth activity, percent, % at 42 µM. 2,300 tested, under 10 active. AID 493004, 2010;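 active = Signal drops as the depositor expects, and the fitted half-maximal dose is no more than ten times the top valid tested dose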;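 also: more negative values mean stronger growth rescue toward the control strain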
Numbers without * were called inactive; nt = no result shown; + = active, no number; [ ] = dose if it differs, or a comment.

SMILES	NALP1 inh	IMP-1 inh	SUMO HTRF inh	VIM-2 inh	Mot1-301 SUMO	FID counter	Mot1 SUMO dose
Cn1c(CCN2CCOCC2)nc2cc(NC(=O)COc3ccccc3)ccc21	-8.8	-4.3	1.8	-2.1	+	-5.6	0.8
COc1ccc(CN2CCN(C(=O)CC(C)C)CC2)cc1	16.1	2.4	15.0	-0.5	-10.3	-1.2	nt
O=C(Nc1cccc(S(=O)(=O)N2CCCCCC2)c1)c1cncc(Br)c1	nt	nt	nt	nt	11.6	nt	nt
C=CCN1C(=O)/C(=C2/Sc3ccc(OC)cc3N2C)SC1=Nc1ccccc1	-7.6	-1.9	-11.5	-2.2	+	0.5	0.0
N#Cc1ccccc1N1CCN(C(=O)c2ccc(NC(=O)c3ccc(Br)o3)cc2)CC1	nt	nt	nt	nt	5.8	nt	nt
COc1cc2c(cc1OC)C(c1ccccc1[N+](=O)[O-])N(C(C)=O)CC2 (centres undefined)	12.4	-1.3	10.9	0.3	383.6*	-11.6	0.2
COC(C(=O)Nc1ccnn1C1CCN(Cc2cnn(C)c2)CC1)c1ccccc1 (centres undefined)	13.3	-1.8	-2.5	0.2	497.3*	-0.9	-0.3
COc1ccc(CC(=O)Nc2cccc(/C(C)=N/NC(=O)C3(C)CC3(Br)Br)c2)cc1 (centres undefined)	14.9	-1.9	4.3	-2.3	0.9	-34.3	nt
O=S(=O)(c1ccc(S(=O)(=O)N2CCCC2)cc1)N1CCCCC1	10.6	-0.6	10.6	1.8	682.6*	-8.8	-0.2
COc1cccc(CC2(CO)CCCN(Cc3cn[nH]c3-c3cc(C)ccc3C)C2)c1 (centres undefined)	8.7	-2.7	-0.3	-3.5	-1.6	22.1	nt
C#CCn1c(=NC(=O)CN2C(=O)CCC2=O)sc2cccc(OC)c21	-3.3	-2.8	14.8	0.0	+	-5.8	0.7
COc1ccc(S(=O)(=O)n2nc(-c3ccc(Cl)cc3)cc2N)cc1OC	-10.4	-3.0	3.2	0.6	387.6*	-4.2	0.5
O=C(COC(=O)CNC(=O)c1ccc(Cl)cc1)Nc1ncc(C(F)(F)F)cc1Cl	18.1	-3.2	5.6	-3.9	595.7*	-4.5	-0.2
COc1c2ccoc2nc2c(OC)c(OCC(O)C(C)(C)O)ccc12 (centres undefined)	6.0	-3.7	14.7	0.6	26.8	-11.0	nt
Cc1cc(S(=O)(=O)NCc2ccccc2)ccc1OCC(=O)Nc1cccc([N+](=O)[O-])c1	10.7	-2.2	0.4	1.0	6.7	-1.1	nt
Cc1cccc(C)c1NS(=O)(=O)c1ccc(OCCNS(C)(=O)=O)cc1	18.9	-3.1	9.1	-2.4	654.6*	-4.9	0.2
CC12CN3CC(C)(CN(C1)C3c1ccccc1)C2O (centres undefined)	-8.8	-3.1	-4.5	0.1	-14.8	-7.6	nt
CCc1nc(NCCN2CCOCC2)c2oc3ccccc3c2n1	6.9	0.5	29.1	2.8	-1.6	6.4	nt
O=C(Nc1nc(-c2ccccc2)cs1)NC1CCCCC1	27.3	-2.4	-12.4	-0.5	3.7	-11.5	nt
O=C(CN1C(=O)c2cccnc2Oc2ccc(Cl)cc21)N1CCCC1	12.8	-2.5	nt	-3.0	-9.6	-8.7	nt
O=C(CSc1ncnc2nc[nH]c12)Nc1ccccc1C(F)(F)F	5.1	-3.6	0.9	-2.1	727.1*	1.0	-0.2
Cc1ccc(NC(=S)N2CCN(Cc3ccc4c(c3)OCO4)CC2)c(C)c1	nt	-4.6	nt	-4.3	378.3*	3.2	0.1
CC12CCC(C(=O)NNC(=O)c3ccc(Br)cc3)(OC1=O)C2(C)C (centres undefined)	9.6	0.2	9.8	-0.6	21.2	-3.9	nt
O=C(NCc1cccc(Cl)c1)c1cccc(S(=O)(=O)N2CCCC2)c1	nt	nt	nt	nt	1.7	nt	nt
Cc1cc(C)c(NC(=O)Cn2c([N+](=O)[O-])cnc2C)c(C)c1	nt	-2.9	4.7	-3.0	+	-0.8	0.3
SMILES	NALP1 inh	IMP-1 inh	SUMO HTRF inh	VIM-2 inh	Mot1-301 SUMO	FID counter	Mot1 SUMO dose
Cc1ccc(NC(=O)COc2ccc(Br)cc2CO)cc1S(=O)(=O)N1CCOCC1	nt	nt	nt	nt	8.8	nt	nt
CC1CCN(S(=O)(=O)c2ccc(NC(=O)c3cccs3)cc2)CC1	-12.4	-0.3	-8.7	-0.5	415.0*	-7.8	0.6
Cc1cc(C)c(NS(=O)(=O)c2ccc(Cl)c(C(=O)O)c2)c(C)c1	1.6	0.4	7.0	-0.6	6.4	-14.3	nt
CC[C@@H]1C/C=C\Cc2ccccc2[C@H](C(=O)C[C@@H](O)CC(C)=O)OC1=O	nt	nt	nt	nt	497.3*	nt	-0.8
O=C(c1ccccc1F)N1CCN=C1SCc1cccnc1	31.6	-1.0	-12.2	1.1	569.3*	-1.6	0.6
CCOC(=O)Cc1csc(NC(=O)Cc2ccc(Cl)cc2)n1	2.1	-2.5	-1.9	-2.9	-8.6	-14.3	nt
Cc1ccc(NC(=S)NNC(=O)c2ccc(N3CCOCC3)c([N+](=O)[O-])c2)cc1C	-4.0	-5.2	-88.1	-3.7	366.0*	-5.8	-0.2
O=C(Nc1ccsc1C(=O)O)c1cccc(C(F)(F)F)c1	7.5	-0.4	27.2	-1.0	968.1*	-2.7	0.3
CCCc1nnc2c(N(C)S(=O)(=O)c3ccc(C)cc3)nc3ccccc3n12	28.7	-0.1	2.0	3.9	-10.0	-9.6	nt
O=C1CN(C(=O)COC(=O)c2cccc(S(=O)(=O)NCc3ccccc3)c2)c2ccccc2N1	-9.7	-3.6	13.6	-3.6	553.8*	-23.7	0.5
Cc1cccc(OCc2nnc(-c3ccc(F)cc3)o2)c1	nt	nt	nt	nt	-2.5	nt	nt
COc1ccc(-c2csc(Nc3cc(C)ccn3)n2)cc1C	26.0	-5.2	8.6	-1.1	515.3*	-5.2	0.1
O=C(N1CCOCC1)C1(S(=O)(=O)c2ccccc2)CC=CC1	9.5	-2.4	16.3	-2.8	639.3*	-8.5	-0.4
O=S(=O)(c1ccc(Br)cc1Cl)N1CCCN(c2ccc(C(F)(F)F)cn2)CC1	nt	nt	nt	nt	8.2	nt	nt
O=C(O)C1Nc2c(C(=O)N3CCOCC3)cccc2C2C=CCC12 (centres undefined)	30.3	-3.2	30.4	-1.0	-13.2	-31.2	nt
CC(=O)NN(O)C1N(C)C(=O)N(Cc2ccccc2)C1(C)C (centres undefined)	nt	nt	nt	nt	-7.1	nt	nt

High-throughput results deposited in PubChem by several laboratories.
